# Screening results: PubChem, several laboratories
# In the library only some 2.2% were active in any assay of this set; here they are far more common.
# Redox H2O2 prof – compounds producing H2O2 with reducing agent – biochemical, NIH compound library profiling, artefact control for MLSCN library redox annotation, primary screen; DTT-dependent redox cycling H2O2, phenol red/HRP absorbance; 100% = 100 µM peroxide control, 0% = buffer; activation, % at 10 µM; 200,000 compounds, 0.03% hits; AID 878;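 active means activation of at least 50% relative to the plate's high and low controls in the primary single-dose screen; inactive means activation below 50%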;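 further: compound incubated with DTT at 0.8 mM final as the reducing agent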
# RBBP9 inh – blocks human serine hydrolase RBBP9; O75884; recombinant RBBP9, FP-Rh probe fluorescence polarization; inhibition, % at 7.94 µM; 220,000 compounds, 0.2% hits;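 active means inhibition above the campaign mean of all tested compounds plus 3 SD, cut at about 14% in these data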;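 further: plate controls were DMSO wells with RBBP9 for no effect and wells lacking RBBP9 protein for full effect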
#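 Measured by: FP readout at 525/598 nm; material: recombinant human RBBP9; also added: Serine-hydrolase probe FP-Rh, 375 nM pre-mixing; medium: Tris buffer pH 8.0, NaCl, Pluronic; replication: one well per compound; doses: one concentration, 7.94 µM nominal, 0.794% DMSO; timing: preincubation 30 min plus labeling 45 min at 25 °C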
# p97 inhibitor – inhibitors of human p97 ATPase; recombinant p97 ATPase, Kinase-Glo ATP luminescence, 3 h; 220,000 compounds, 0.42% hits; P55072; inhibition, % at 8 µM; AID 1481; in the data active means inhibition above about 15%;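 further: 0% = DMSO vehicle and 100% = wells lacking enzyme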
# Arbovirus inh – arbovirus infection inhibition. arbovirus infection cell-based antiviral screen. inhibition, % at 10 µM. 200,000 compounds, 0.37% hits. AID 1251; in the data active means inhibition above about 30%
# Wee1 degr inh – human Wee1 degradation inhibition, primary screen; HeLa Luc-Wee1K328M stability, luciferase luminescence; 100% = proteasome inhibitor MG132 effect; reporter increase, % at 5 µM; 220,000 compounds, 1.2% hits; AID 1321;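 active means activation above the mean of all tested compounds plus 3 SD, set per screening run, cut at about 8.8% in these data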;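 further: cells exposed to compound for 20 h before luminescence read; 0% = DMSO alone and 100% = MG132 at 30 µM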
# Target sequence (P30291 whole entry K328M): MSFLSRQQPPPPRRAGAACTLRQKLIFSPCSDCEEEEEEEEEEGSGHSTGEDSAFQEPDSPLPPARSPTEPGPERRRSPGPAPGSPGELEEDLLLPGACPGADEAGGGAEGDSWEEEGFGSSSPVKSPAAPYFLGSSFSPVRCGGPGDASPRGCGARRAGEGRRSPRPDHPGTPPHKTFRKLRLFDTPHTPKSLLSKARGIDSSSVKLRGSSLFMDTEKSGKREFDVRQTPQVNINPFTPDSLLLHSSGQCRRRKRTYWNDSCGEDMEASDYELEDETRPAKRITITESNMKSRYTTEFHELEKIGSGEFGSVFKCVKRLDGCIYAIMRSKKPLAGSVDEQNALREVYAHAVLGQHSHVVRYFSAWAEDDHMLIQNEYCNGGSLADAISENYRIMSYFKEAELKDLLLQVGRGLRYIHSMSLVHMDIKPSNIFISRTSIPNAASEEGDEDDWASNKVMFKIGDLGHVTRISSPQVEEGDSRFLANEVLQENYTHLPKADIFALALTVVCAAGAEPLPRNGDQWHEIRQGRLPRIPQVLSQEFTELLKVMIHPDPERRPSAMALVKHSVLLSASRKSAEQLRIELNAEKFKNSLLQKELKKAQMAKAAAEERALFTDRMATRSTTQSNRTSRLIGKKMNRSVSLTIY
# PKD1 kinase inh – inhibitors of human PKD1 kinase | Q15139 | PKD1 kinase fluorescence polarization assay | inhibition, % (concentration not given with the values) | 200,000 compounds, 0.056% hits; in the data active means inhibition above about 50%
# RBBP9 confirm – confirmation of human RBBP9 inhibitors; shares compounds with RBBP9 inh; recombinant RBBP9, FP-Rh probe fluorescence polarization; inhibition, % at 7.94 µM; 410 compounds, 36% hits; AID 1537;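 active means inhibition above the hit cutoff derived for the primary screen, cut at about 15% in these data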;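 further: 0% = RBBP9 with DMSO and 100% = wells lacking RBBP9 protein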
# * hit, by the source's call; . = no result given.
SMILES,Redox H2O2 prof,RBBP9 inh,p97 inhibitor,Arbovirus inh,Wee1 degr inh,PKD1 kinase inh,RBBP9 confirm
Cn1cnnc1Sc1cc(N2CCN(S(=O)(=O)c3ccc4ccccc4c3)CC2)ccc1[N+](=O)[O-],0.9,-7.0,11.2,-0.1,-0.6,-3.4,.
O=C(CC(SCCO)c1ccc(F)cc1)c1ccco1 (stereo unspecified),2.4,-2.5,3.3,4.2,-0.4,1.2,.
Clc1cccc2sc(-c3nnc(-c4ccccc4)o3)c(Cl)c12,6.5,19.7*,2.0,.,-3.2,-0.8,6.6
CN=c1scc(-c2ccccc2F)n1/N=C/c1ccc(O)c(O)c1O,0.3,32.7*,-3.7,-6.7,-2.5,-4.6,59.5*
CN(/C=C1/C(=O)CNC1=O)CCO,-0.7,-0.6,5.0,0.5,6.3,0.8,.
CC1(C(=O)OCC(=O)c2c[nH]c3ccccc23)CC1(Cl)Cl (stereo unspecified),0.2,0.1,3.4,-11.8,1.2,7.6,.
CCN(CC)S(=O)(=O)c1cccc(C(=O)N/N=C/c2ccc(O)c(O)c2O)c1,-0.4,17.8*,7.1,-4.8,-2.4,-5.2,66.0*
O=c1c2cc(N3CCOCC3)ccc2[nH]c(=S)n1Cc1ccccn1,-2.8,14.9*,4.2,-10.0,3.2,4.1,10.6
C#CCOCCOCCOCCNc1nc(N2CCN(C(=O)[C@H](CCC(=O)O)n3cc(C(N)Cc4ccc(O)cc4)nn3)CC2)nc(N2CCN(C(=O)[C@H](Cc3cc4ccccc4[nH]3)n3cc(C(N)CC(C)C)nn3)CC2)n1 (stereo partly specified),-0.5,5.0,7.0,-1.3,4.3,1.3,.
O=C1NC(=O)/C(=C\c2ccc(OCc3cccc(C(=O)O)c3)c(Cl)c2)N1,0.3,-2.1,4.2,2.2,-1.9,1.0,.
COc1ccccc1NC(=S)Nc1ccc2cn[nH]c2c1,-0.1,-4.8,7.5,1.6,1.1,-11.8,.
O=C(Nc1cccc(Cl)c1)Nc1sccc1-c1nc2ccccc2s1,.,14.7*,2.5,.,0.6,.,19.4*
CSc1nc(N(C)C)nc(N(C)C#N)n1,-0.5,-5.6,3.0,0.0,1.9,-3.8,.
CCOC(=O)c1c(NC(=O)C(C)N2CCN(S(=O)(=O)c3cccs3)CC2)sc2c1CCC(C)C2 (stereo unspecified),0.4,-3.2,1.0,-11.0,3.4,0.0,.
O=C1C(C2=NC(c3ccccn3)C3C(=O)N(c4ccccc4)C(=O)C23)=C(O)c2ccccc21 (stereo unspecified),.,59.5*,5.7,.,-4.5,.,7.8
CC1Nc2nc(NC(=O)C(C)(C)C)[nH]c(=O)c2N(C)C1C (stereo unspecified),-0.1,0.2,6.1,-2.3,2.4,-5.2,.
COc1ccc(/C=N/NC(=O)c2ccccc2F)cc1CN1CCN(c2ccc(F)cc2)CC1,-0.4,-1.2,-3.3,5.6,0.4,0.7,.
COC(=O)c1ccc(NS(=O)(=O)c2ccccc2)o1,-1.2,-1.5,6.8,3.7,0.3,-2.4,.
Cc1ccc(NCC(=O)N/N=C/c2cccn2C)cc1,.,17.4*,8.8,.,-0.2,.,5.4
COc1ccc(Nc2oc(-c3ccc(Cl)cc3)nc2C#N)cc1,-3.7,-9.6,-1.6,-20.1,1.8,-0.3,.
CN(NS(=O)(=O)c1ccc(Cl)cc1)c1nc(C(F)(F)F)nc2ccccc12,-0.7,-1.9,5.6,14.3,2.8,3.1,.
CCOc1ccccc1N=c1oc2cc(O)ccc2cc1C(=O)NCC1CCCO1 (stereo unspecified),-0.2,-0.8,-3.0,11.3,4.2,-2.0,.
O=c1[nH]nc(CNc2ccc(O)cc2)c2ccccc12,0.5,17.0*,1.4,-0.7,0.8,2.9,6.0
Cn1c(N2CCOCC2)nc2c1c(=O)n(Cc1ccc(Cl)c(Cl)c1)c(=O)n2C,0.6,18.4*,-5.9,12.0,-1.7,-10.9,4.1
C/C=C/CSc1nc2c(c(=O)[nH]c(=O)n2C)n1C(C)C,2.0,14.7*,-1.0,1.2,2.1,5.3,3.6
SMILES,Redox H2O2 prof,RBBP9 inh,p97 inhibitor,Arbovirus inh,Wee1 degr inh,PKD1 kinase inh,RBBP9 confirm
OCC1(CCc2ccccc2)CCN(Cc2cc(Cl)ccc2O)CC1,0.3,-5.7,-6.9,20.1,-2.0,-10.3,.
O=C(O)CCn1cc(/C=C2/NC(=S)N(c3ccccc3)C2=O)c(-c2ccccc2)n1,-0.1,-3.2,3.1,6.5,-2.3,4.8,.
Cc1ccc2cc(CCNC(=O)c3cccs3)c(=O)[nH]c2c1,0.3,15.9*,5.8,-3.1,-0.2,-10.0,11.0
Cc1cc(N)ccc1-n1c(C)ccc1C,0.0,31.3*,3.2,-3.6,-2.5,-12.0,-55.6
Nc1c(C(=O)Nc2ccccc2)c2nc3ccccc3nc2n1-c1ccc(O)cc1,.,-15.9,0.1,.,5.0,.,.
COc1ccc(C(=O)N(CC(=O)NC(C)(C)C)c2ccc3c(c2)OCCO3)cc1OC,3.1,14.6*,6.3,-2.7,-2.4,0.0,6.4
COc1ccc(OC(C)C(=O)N2CCCc3ccccc32)cc1 (stereo unspecified),0.4,16.9*,0.8,2.7,3.4,0.4,4.9
CCCCC[C@H](O)/C=C/[C@@H]1[C@@H](C/C=C\CCCC(=O)OC)[C@@H](O)C[C@H]1O,0.3,18.0*,0.2,14.5,-0.6,-3.7,28.0*
CC(=O)N(C1=C(Cl)C(=O)c2ccccc2C1=O)C1CCCCC1,.,55.0*,7.9,.,5.2,.,89.0*
Cc1cc(C(=O)NN=C2C3CC4CC(C3)CC2C4)c2ccccc2n1,1.8,14.8*,2.1,4.9,0.0,-1.0,6.7
CS(=O)(=O)N(CC(=O)Nc1cccnc1)c1ccc2c(c1)OCCO2,1.9,-3.3,-3.4,0.0,1.4,3.2,.
Cc1cc[n+](-c2nc([O-])n(-c3ccccc3)c2C=O)cc1,0.9,1.4,2.1,.,6.4,-3.3,.
CC1CN(Cc2c(O)ccc3c2oc(=O)c2ccccc23)CC(C)O1 (stereo unspecified),.,19.0*,2.5,.,-2.0,.,63.3*
COC(=O)c1ccccc1Sc1snnc1C,-0.4,4.8,4.1,0.5,3.5,0.4,.
O=[N+]([O-])c1ccc(C(=S)N2CCN(c3ccc(F)cc3)CC2)cc1,0.5,14.6*,0.1,5.8,-0.6,-6.7,5.7
O=C(Oc1oc(-c2ccco2)nc1C=Nc1ccccc1)c1ccco1,2.5,-8.9,1.4,-1.8,-1.7,-12.7,.
CCC(=O)N/C(=N/c1nc(C)cc(C)n1)Nc1ccc(OC)cc1,0.6,19.3*,-1.1,-2.9,3.4,-3.1,6.3
Oc1ccc(/C=N/NC2=NCCCCC2)cc1,0.0,16.5*,1.6,-4.5,1.9,1.2,12.0
Clc1ccc(-c2nn3c(-c4ccccc4)nnc3s2)cc1,1.1,17.4*,2.4,-4.0,0.4,-14.4,6.0
CCCN1C[C@H](CSC)C[C@@H]2c3cccc4[nH]cc(c34)C[C@H]21,0.1,-6.0,2.8,-1.0,2.0,-3.4,.
Cc1ccc(-c2csc(-c3c[nH]c4ccccc34)n2)c(C)c1,2.9,6.2,-2.0,-42.1,-0.3,0.3,.
CN(C)C(=O)NC(O)C(Cl)Cl (stereo unspecified),0.1,-3.3,2.8,8.2,-1.0,-6.2,.
